Values belong to the compound of their own block, whether it stands above or below them.
Assays:
[1] = target: Serine/threonine-protein kinase N1 (Homo sapiens) (UniProt Q16512); experiment: Inhibition of human recombinant PKN1 at 500 nM in presence of ATP by radiometric assay relative to control
[2] = target: Tyrosine-protein kinase receptor UFO (Homo sapiens) (UniProt P30530); experiment: Inhibition of human recombinant AXL at 500 nM related to control ULK1
Procedure, shortened: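 Panel of 327 recombinant human kinases, each assayed in vitro by radiometric activity assay in duplicate at a single inhibitor concentration per compound, chosen with reference to its ULK1 inhibition. Activity remaining was expressed as percent of vehicle control, and percent inhibition was calculated as 100 minus percent activity remaining.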

[3] = target: Cyclin-dependent kinase-like 3 (Homo sapiens) (UniProt Q8IVW4); experiment: Inhibition of human recombinant CDKL3 at 15 nM in presence of ATP by radiometric assay relative to control
Sequence of Cyclin-dependent kinase-like 3 (Homo sapiens) (Q8IVW4 whole entry, looked up): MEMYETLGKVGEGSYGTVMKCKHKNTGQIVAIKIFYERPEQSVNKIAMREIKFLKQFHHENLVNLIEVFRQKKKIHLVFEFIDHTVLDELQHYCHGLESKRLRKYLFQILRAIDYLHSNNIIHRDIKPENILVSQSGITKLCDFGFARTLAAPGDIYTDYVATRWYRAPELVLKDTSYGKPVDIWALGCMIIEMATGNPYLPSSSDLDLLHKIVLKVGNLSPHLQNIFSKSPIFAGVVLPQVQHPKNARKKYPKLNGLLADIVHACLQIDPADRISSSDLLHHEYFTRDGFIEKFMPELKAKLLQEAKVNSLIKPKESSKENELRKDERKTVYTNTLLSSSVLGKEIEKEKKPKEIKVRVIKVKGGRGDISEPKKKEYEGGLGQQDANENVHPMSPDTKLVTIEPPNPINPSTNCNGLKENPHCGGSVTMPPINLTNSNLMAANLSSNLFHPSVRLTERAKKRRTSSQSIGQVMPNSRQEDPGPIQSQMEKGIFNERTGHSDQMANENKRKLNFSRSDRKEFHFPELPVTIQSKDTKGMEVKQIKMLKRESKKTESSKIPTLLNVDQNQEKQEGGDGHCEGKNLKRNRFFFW

[4] = target: Mitogen-activated protein kinase 14 (Homo sapiens) (UniProt Q16539); experiment: Inhibition of human recombinant p38alpha at 15 nM in presence of ATP by radiometric assay relative to control
Sequence of Mitogen-activated protein kinase 14 (Homo sapiens) (Q16539 whole entry): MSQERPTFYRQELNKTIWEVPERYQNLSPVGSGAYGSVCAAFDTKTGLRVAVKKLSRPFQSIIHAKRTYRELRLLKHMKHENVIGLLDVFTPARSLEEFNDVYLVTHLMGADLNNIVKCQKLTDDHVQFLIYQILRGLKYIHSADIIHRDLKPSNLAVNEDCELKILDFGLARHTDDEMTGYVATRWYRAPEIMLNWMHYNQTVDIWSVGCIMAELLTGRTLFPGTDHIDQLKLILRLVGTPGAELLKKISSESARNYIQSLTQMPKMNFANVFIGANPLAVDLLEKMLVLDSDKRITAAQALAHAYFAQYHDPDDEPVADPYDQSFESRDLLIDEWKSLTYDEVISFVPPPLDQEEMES

[5] = target: Receptor-interacting serine/threonine-protein kinase 2 (Homo sapiens) (UniProt O43353); experiment: Inhibition of human recombinant RIPK2 at 15 nM in presence of ATP by radiometric assay relative to control
Sequence of Receptor-interacting serine/threonine-protein kinase 2 (Homo sapiens) (O43353 whole entry): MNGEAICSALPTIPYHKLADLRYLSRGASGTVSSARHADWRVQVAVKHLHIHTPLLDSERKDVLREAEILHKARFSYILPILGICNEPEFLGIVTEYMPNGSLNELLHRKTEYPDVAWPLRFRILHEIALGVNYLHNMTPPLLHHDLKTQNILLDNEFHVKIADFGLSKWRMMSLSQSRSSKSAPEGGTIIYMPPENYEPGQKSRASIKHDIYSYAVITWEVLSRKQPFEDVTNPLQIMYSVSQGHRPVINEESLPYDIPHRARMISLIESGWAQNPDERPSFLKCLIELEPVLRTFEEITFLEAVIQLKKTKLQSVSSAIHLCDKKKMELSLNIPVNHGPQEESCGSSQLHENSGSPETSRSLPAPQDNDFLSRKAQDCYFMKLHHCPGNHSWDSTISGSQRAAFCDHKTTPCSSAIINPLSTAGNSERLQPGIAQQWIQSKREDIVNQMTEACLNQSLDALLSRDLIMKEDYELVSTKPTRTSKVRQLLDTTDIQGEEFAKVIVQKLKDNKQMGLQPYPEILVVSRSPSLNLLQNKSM

[6] = target: Ribosomal protein S6 kinase alpha-3 (Homo sapiens) (UniProt P51812); experiment: Inhibition of human recombinant RSK2 at 15 nM in presence of ATP by radiometric assay relative to control
[7] = target: Tyrosine-protein kinase Yes (Homo sapiens) (UniProt P07947); experiment: Inhibition of human recombinant YES at 15 nM in presence of ATP by radiometric assay relative to control
Sequence of Tyrosine-protein kinase Yes (Homo sapiens) (P07947 2-543 limits assumed): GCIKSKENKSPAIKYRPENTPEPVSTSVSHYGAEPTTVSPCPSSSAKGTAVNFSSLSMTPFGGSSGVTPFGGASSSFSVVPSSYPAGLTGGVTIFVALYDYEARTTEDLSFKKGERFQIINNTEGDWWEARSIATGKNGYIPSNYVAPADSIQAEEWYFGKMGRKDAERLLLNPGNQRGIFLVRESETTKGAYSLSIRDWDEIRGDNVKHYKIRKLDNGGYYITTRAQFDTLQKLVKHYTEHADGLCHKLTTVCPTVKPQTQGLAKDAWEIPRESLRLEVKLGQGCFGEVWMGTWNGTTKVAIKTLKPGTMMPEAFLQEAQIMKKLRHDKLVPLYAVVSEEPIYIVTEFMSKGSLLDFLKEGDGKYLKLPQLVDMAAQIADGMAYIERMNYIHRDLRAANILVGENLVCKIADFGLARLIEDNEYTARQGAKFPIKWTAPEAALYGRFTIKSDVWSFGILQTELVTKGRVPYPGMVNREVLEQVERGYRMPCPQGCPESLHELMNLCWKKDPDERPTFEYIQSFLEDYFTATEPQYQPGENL

[8] = target: Serine/threonine-protein kinase B-raf (Homo sapiens) (UniProt P15056); experiment: Inhibition of human recombinant BRAF at 15 nM related to control ULK1
[9] = target: Dual specificity tyrosine-phosphorylation-regulated kinase 1A (Homo sapiens) (UniProt Q13627); experiment: Inhibition of human recombinant DYRK1A at 15 nM related to control ULK1
[10] = species: Homo sapiens; experiment: Inhibition of human recombinant KHS1 at 15 nM related to control ULK1
[11] = target: Serine/threonine-protein kinase PLK2 (Homo sapiens) (UniProt Q9NYY3); experiment: Inhibition of human recombinant PLK2 at 15 nM related to control ULK1
[12] = species: Homo sapiens; experiment: Inhibition of human recombinant ABL at 40 nM in presence of ATP by radiometric assay relative to control
Procedure, shortened: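 Radiometric activity assays in a panel of 327 human recombinant kinases, each run in duplicate at one inhibitor concentration. Activity remaining is expressed as percent of vehicle control, and percent inhibition is calculated as 100% minus percent activity remaining.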

[13] = target: Tyrosine-protein kinase Lyn (Homo sapiens) (UniProt P07948); experiment: Inhibition of human recombinant LYN at 40 nM in presence of ATP by radiometric assay relative to control
Sequence of Tyrosine-protein kinase Lyn (Homo sapiens) (P07948 2-512 limits assumed): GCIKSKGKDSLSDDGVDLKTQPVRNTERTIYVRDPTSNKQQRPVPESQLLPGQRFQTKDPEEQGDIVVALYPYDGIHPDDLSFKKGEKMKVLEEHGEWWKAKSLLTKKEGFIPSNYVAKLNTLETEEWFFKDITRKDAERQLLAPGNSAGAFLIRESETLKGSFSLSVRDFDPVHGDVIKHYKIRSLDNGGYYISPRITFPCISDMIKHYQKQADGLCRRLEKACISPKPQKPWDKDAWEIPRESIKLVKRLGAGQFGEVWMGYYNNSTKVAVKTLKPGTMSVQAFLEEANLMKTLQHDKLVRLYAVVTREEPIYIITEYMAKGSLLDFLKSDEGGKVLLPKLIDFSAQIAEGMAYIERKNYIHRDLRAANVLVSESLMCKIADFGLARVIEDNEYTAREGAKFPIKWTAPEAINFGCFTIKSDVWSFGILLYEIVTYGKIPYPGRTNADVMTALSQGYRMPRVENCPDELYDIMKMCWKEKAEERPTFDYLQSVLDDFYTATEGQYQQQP

[14] = target: T1, Mitogen-activated protein kinase kinase kinase 5 (Homo sapiens) (UniProt Q99683); experiment: Inhibition of human recombinant MAP3K5 at 40 nM in presence of ATP by radiometric assay relative to control
T1 sequence (whole entry): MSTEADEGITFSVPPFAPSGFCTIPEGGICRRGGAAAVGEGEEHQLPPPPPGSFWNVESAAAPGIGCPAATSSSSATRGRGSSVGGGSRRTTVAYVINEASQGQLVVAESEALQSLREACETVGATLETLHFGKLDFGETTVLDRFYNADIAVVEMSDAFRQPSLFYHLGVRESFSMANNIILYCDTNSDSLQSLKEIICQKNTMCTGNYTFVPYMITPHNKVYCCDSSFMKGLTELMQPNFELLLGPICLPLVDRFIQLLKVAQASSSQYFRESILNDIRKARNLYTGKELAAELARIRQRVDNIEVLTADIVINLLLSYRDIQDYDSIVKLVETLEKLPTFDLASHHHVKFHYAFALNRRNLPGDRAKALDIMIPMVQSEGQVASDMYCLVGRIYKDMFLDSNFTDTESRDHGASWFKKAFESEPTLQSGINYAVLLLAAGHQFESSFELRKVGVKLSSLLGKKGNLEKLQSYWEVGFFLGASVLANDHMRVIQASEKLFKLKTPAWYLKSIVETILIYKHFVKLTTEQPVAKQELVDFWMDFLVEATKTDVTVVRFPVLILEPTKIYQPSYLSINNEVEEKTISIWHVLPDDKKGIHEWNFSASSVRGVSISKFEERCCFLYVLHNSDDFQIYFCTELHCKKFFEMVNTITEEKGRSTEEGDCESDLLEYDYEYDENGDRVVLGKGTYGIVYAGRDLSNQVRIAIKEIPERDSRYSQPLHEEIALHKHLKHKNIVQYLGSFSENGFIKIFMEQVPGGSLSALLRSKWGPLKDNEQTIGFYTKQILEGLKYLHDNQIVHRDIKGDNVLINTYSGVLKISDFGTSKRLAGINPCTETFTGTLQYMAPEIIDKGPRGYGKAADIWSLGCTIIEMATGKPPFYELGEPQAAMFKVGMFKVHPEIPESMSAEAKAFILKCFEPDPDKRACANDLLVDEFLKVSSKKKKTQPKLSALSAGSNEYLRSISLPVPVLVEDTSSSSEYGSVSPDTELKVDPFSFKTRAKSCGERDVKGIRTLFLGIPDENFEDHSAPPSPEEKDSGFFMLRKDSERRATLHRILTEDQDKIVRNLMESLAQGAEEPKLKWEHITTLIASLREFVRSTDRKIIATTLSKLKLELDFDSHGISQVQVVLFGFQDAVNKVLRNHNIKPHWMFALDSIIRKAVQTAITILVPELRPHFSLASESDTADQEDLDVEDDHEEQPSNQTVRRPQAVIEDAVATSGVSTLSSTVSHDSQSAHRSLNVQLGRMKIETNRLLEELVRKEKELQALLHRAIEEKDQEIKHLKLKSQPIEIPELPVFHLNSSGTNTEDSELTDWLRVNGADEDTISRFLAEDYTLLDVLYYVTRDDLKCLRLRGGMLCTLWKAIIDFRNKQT

[15] = target: Tyrosine-protein kinase SYK (Homo sapiens) (UniProt P43405); experiment: Inhibition of human recombinant SYK at 40 nM in presence of ATP by radiometric assay relative to control
[16] = target: Cell division cycle 7-related protein kinase (Homo sapiens) (UniProt O00311); experiment: Inhibition of human recombinant CDC7 at 40 nM related to control ULK1
Sequence of Cell division cycle 7-related protein kinase (Homo sapiens) (O00311 whole entry, looked up): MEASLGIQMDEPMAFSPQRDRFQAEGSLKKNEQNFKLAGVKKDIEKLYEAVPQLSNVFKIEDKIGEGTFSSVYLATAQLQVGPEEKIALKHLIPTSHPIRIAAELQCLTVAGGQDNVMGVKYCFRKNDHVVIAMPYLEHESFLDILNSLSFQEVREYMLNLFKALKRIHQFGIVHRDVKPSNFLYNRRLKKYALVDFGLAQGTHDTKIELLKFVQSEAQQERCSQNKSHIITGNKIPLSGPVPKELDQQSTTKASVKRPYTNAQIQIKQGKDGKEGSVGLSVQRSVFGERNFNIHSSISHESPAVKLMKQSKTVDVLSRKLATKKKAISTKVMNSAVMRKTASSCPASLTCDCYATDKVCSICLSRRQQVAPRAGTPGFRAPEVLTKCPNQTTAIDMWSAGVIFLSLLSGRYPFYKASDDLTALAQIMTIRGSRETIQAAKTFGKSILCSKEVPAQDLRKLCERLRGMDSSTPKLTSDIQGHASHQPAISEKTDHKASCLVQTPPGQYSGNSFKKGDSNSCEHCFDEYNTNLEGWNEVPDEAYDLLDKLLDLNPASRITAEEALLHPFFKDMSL

[17] = species: Homo sapiens; experiment: Inhibition of human recombinant CK1d at 40 nM related to control ULK1

Sequence of Serine/threonine-protein kinase N1 (Homo sapiens) (Q16512 2-942 limits assumed): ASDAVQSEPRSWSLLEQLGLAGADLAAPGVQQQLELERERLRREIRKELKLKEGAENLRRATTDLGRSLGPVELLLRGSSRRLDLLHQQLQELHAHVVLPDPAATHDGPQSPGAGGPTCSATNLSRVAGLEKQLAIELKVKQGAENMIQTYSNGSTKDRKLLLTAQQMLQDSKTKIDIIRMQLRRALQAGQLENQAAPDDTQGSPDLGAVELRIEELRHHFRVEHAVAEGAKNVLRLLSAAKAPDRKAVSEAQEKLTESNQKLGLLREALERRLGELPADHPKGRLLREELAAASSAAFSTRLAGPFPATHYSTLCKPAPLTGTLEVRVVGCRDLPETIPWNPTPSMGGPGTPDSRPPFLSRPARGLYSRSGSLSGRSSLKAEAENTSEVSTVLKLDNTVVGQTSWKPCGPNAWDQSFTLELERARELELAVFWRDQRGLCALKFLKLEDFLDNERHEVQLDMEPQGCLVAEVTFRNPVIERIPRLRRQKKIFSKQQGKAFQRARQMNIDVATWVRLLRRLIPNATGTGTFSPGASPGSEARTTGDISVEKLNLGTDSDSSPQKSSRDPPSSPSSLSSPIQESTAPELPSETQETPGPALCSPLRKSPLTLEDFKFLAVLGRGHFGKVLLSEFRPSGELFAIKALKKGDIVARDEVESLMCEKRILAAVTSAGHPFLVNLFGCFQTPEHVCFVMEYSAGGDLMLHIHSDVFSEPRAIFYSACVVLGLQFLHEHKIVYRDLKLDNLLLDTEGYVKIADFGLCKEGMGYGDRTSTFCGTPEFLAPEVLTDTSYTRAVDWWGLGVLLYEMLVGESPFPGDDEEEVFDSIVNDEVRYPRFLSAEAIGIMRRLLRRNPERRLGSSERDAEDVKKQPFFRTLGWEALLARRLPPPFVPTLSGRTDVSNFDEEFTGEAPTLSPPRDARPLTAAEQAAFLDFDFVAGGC
Sequence of Tyrosine-protein kinase receptor UFO (Homo sapiens) (P30530 whole entry): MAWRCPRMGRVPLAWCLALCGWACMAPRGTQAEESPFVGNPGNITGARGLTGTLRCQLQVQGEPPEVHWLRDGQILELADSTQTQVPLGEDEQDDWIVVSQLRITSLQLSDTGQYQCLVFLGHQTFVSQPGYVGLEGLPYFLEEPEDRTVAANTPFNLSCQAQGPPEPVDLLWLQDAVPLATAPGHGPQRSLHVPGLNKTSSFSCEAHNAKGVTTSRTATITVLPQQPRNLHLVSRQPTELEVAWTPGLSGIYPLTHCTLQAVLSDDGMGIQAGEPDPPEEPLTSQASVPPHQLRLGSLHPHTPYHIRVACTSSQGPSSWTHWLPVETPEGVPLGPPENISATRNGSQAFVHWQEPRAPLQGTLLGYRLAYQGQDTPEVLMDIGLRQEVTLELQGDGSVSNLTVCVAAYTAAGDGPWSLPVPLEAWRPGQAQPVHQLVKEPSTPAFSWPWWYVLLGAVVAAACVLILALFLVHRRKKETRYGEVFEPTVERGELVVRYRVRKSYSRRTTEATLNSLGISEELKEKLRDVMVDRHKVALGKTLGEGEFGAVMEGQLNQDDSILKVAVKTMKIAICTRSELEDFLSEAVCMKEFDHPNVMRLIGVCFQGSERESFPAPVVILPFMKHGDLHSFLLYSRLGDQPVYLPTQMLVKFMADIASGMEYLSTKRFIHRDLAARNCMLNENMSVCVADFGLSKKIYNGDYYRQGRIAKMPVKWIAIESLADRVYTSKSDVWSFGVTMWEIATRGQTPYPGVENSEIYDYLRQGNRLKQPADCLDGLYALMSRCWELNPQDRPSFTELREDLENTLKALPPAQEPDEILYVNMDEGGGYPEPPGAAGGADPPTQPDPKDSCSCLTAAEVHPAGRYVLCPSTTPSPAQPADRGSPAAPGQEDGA

inhibition [1]: 0%
fold change (FC) [2]: 0.07
SMILES: CNC(=O)c1ccccc1Oc1nc(Nc2cc(OC)c(OC)c(OC)c2)ncc1Br

inhibition [3]: 34%
inhibition [4]: 5%
inhibition [5]: 10%
inhibition [6]: 0%
inhibition [7]: 76%
fold change (FC) [8]: 0.13
fold change (FC) [9]: 0.83
fold change (FC) [10]: 0.16
fold change (FC) [11]: 0.05
SMILES: CC(C)[C@H](NC(=O)c1cc(-c2cnn3cc(-c4ccc(OCCN5CCCCC5)cc4)cnc23)cs1)C(F)(F)F

inhibition [12]: 12%
inhibition [13]: 18%
inhibition [14]: 0%
inhibition [15]: 0%
fold change (FC) [16]: 0.53
fold change (FC) [17]: 0.04
SMILES: O=C(N[C@@H](C1CC1)C(F)(F)F)c1cc(-c2cnn3cc(-c4ccc(F)cc4)cnc23)cs1

From ChEMBL document CHEMBL5653631, “A Potent and Selective ULK1 Inhibitor Suppresses Autophagy and Sensitizes Cancer Cells to Nutrient Stress” (iScience, 2018)
